PubChem BioAssay AID652191 (Vanderbilt Specialized Chemistry Center, 2013)
The source made the active and inactive calls. How the calls were made is not given here.

What follows are compounds tested against Metabotropic glutamate receptor 5 (Rattus norvegicus) (UniProt P31424) (assay: mGlu5 allosteric site binders, biochemical, rat, HEK293A membranes, three-point Ki (AID 652191)). Conditions: rmGlu5 HEK293A membranes, [3H]methoxyPEPy displacement.
In short: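 Test system: membranes from HEK293A cells with stable rat mGlu5 expression. Quantity: 50 µg membranes per well. Buffer or medium: HBSS with HEPES and probenecid, pH 7.4. Schedule: 1 h at room temperature. Reagent: 2 nM [3H]methoxyPEPy. Detection: Filter-bound radioactivity by scintillation counting. Measure: radioligand displacement by compound.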

Metabotropic glutamate receptor 5 (Rattus norvegicus), sequence (P31424 whole entry, looked up): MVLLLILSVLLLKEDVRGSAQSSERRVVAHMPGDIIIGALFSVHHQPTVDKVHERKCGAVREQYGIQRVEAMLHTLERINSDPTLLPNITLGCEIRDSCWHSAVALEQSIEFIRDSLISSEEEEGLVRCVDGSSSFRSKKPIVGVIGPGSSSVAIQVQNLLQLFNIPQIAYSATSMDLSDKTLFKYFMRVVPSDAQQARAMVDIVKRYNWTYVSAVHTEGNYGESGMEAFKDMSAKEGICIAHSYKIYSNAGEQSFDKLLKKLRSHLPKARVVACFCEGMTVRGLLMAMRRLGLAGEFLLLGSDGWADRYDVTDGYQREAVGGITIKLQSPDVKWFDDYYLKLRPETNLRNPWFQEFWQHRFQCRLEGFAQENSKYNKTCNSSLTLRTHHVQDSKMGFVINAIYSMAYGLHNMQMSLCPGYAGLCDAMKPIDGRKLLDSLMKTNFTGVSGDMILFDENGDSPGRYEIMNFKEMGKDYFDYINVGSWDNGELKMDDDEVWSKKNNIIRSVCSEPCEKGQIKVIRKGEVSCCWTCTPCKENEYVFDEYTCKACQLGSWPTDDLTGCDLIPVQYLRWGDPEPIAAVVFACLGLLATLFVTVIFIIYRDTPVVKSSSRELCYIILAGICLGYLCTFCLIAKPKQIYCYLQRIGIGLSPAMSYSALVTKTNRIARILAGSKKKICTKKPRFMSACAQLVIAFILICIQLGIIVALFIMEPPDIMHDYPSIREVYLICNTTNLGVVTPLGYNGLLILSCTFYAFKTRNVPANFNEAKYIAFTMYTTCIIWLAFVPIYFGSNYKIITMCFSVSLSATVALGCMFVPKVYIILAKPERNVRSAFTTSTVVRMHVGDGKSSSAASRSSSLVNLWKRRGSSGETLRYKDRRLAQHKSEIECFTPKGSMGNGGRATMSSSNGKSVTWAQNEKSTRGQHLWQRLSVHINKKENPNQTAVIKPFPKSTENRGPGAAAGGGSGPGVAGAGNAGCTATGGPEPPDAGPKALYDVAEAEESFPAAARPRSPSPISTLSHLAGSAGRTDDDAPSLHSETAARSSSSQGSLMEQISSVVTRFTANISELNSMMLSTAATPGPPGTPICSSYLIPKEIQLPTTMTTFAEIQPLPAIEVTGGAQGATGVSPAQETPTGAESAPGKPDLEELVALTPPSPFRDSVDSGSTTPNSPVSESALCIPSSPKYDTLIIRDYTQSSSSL

SMILES	Ki
O=C(c1ccc(C#Cc2cccc(F)c2)nc1)N1CCC1	inactive
O=C(c1ccc(C#Cc2cccc(F)c2)cc1)N1CCOCC1	inactive
O=C(c1ccc(C#Cc2cccc(F)c2)nc1)N1CCOCC1	inactive
O=C(c1ccc(C#Cc2cccc(F)c2)cc1)N1CCC1	40 nM
CNC(=O)c1ccc(C#Cc2cccc(F)c2)cn1	inactive
O=C(c1ccc(C#Cc2cccc(F)c2)cn1)N1CC(F)C1	70 nM
CNC(=O)c1ccc(C#Cc2cccc(F)c2)cc1	inactive
O=C(c1ccc(C#Cc2cccc(F)c2)cn1)N1CCCCC1	10 nM
CC1CCN1C(=O)c1ccc(C#Cc2cccc(F)c2)cn1 (stereo not drawn)	4.83 nM
O=C(c1ccc(C#Cc2cccc(F)c2)cn1)N1CCCC1	20 nM
O=C(c1ccc(C#Cc2cccc(F)c2)cn1)N1CCC1	40 nM
O=C(c1ccc(C#Cc2cccc(F)c2)cn1)N1CC(O)(c2ccccc2)C1	inactive
O=C(c1ccc(C#Cc2cccc(F)c2)cn1)N1CC2CC2C1 (stereo not drawn)	10 nM
O=C(c1ccc(C#Cc2cccc(F)c2)cn1)N1CCOCC1	70 nM
O=C(c1ccc(C#Cc2cccc(F)c2)cn1)N1CCCCCC1	3.82 nM
O=C(c1ccc(C#Cc2cccc(F)c2)cn1)N1CCC(F)(F)CC1	4.42 nM
O=C(c1ccc(C#Cc2cccc(F)c2)cn1)N1CCC(O)CC1	inactive
O=C(c1ccc(C#Cc2cccc(F)c2)cn1)N1CCC(F)(F)C1	10 nM
